Test results: ChEMBL document CHEMBL3044914, “Synthesis of novel 12-aryl-8,9,10,12-tetrahydrobenzo[a]xanthene-11-thiones and evaluation of their biocidal effects” (2012)
Values after ≈ are worked out from the molar mass of the structure shown.

Experiments:
[1] = Inhibition of soil urease assessed as urea-N level at 1% compound level measured after 9 hr; details: concentration not given here
In short: (§1)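 Soil from cultivated institute farm fields, 50 g air-dried per beaker, moisture kept daily with distilled water. Compound in acetone added at 1% of applied urea-N (0.1 mg); urea-alone control; completely randomized design, three replicates. 5 g samples taken at 9 and 27 h, extracted with 1 M sodium sulfate containing phenyl mercuric acetate to stop hydrolysis; urea-N estimated.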

Spodoptera litura [2] = experiment: Insect growth regulatory activity against Spodoptera litura third-instar larvae assessed as abnormal or dead larva level at 0.1% measured after 24 hr post compound treatment by leaf-dip method; type: functional
In short: (§2)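 Third-instar larvae were reared on artificial diet, newly moulted and pre-weighed at 30–40 mg. The 0.1% solution was a stock, applied at different concentrations. Leaves on moistened filter paper in Petri dishes were sprayed with the test solution and dried. Ten larvae were placed per dish, in triplicate, with carrier-solvent controls. Larval weight, mortality, pupation, deformed pupae, intermediates, adult emergence and deformed adults were recorded after 24 h.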

Spodoptera litura [3] = experiment: Insecticidal activity against Spodoptera litura third-instar larvae exposed to 0.1% compound on ventral side of larvae assessed as mortality after 24 hr post compound treatment by contact method; type: functional
In short: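 Topical treatment of third-instar larvae aged 7 ± 1 day. Each treatment was run in triplicate with solvent as control. Mortality was recorded after 24 h.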

[4] = Inhibition of soil urease assessed as urea-N level at 1% compound level measured after 27 hr; details: concentration not given here; in short: as §1
Athelia rolfsii = experiment: Antifungal activity against Athelia rolfsii by food poison technique; type: functional; details: Agroathelia rolfsii; read-out: ED50 (the source's name)
Spodoptera litura [5] = experiment: Insect growth regulatory activity against Spodoptera litura third-instar larvae assessed as abnormal pupa or dead pupa level at 0.1% measured after 24 hr post compound treatment by leaf-dip method; type: functional; in short: as §2
Spodoptera litura [6] = experiment: Insecticidal activity against Spodoptera litura third-instar larvae fed on 0.1% compound pre-treated castor leaves assessed as mortality after 24 hr post compound treatment by feeding method; type: functional
In short: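 Castor leaf was dipped for 2 s in a 0.1% solution, air-dried and placed on moist filter paper in 9 cm Petri plates. Third-instar larvae aged 7 ± 1 day were prestarved 4 h and released singly into each plate. There were thirty replications per treatment, with a solvent control. Mortality was scored at 24 h.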

Spodoptera litura [7] = experiment: Insect growth regulatory activity against Spodoptera litura third-instar larvae assessed as growth inhibition index at 0.1% measured after 24 hr post compound treatment by leaf-dip method; type: functional
Alternaria porri = experiment: Antifungal activity against Alternaria porri by food poison technique; type: functional; details: read-out: ED50 (the source's name)
Spodoptera litura [8] = experiment: Insect growth regulatory activity against Spodoptera litura third-instar larvae assessed as normal adult level at 0.1% measured after 24 hr post compound treatment by leaf-dip method; type: functional
Fusarium oxysporum = experiment: Antifungal activity against Fusarium oxysporum by food poison technique; type: functional; details: read-out: ED50 (the source's name)
Macrophomina phaseolina = experiment: Antifungal activity against Rhizoctonia bataticola by food poison technique; type: functional; details: read-out: ED50 (the source's name)
Spodoptera litura [9] = experiment: Insect growth regulatory activity against Spodoptera litura third-instar larvae assessed as mortality at 0.1% measured after 24 hr post compound treatment by leaf-dip method; type: functional; in short: as §2

| Compound | inhibition [1] [%] | Activity (Spodoptera litura [2]) [%] | mortality (Spodoptera litura [3]) [%] | inhibition [4] [%] | EC50 (Athelia rolfsii) [µg/mL] | Activity (Spodoptera litura [5]) [%] | mortality (Spodoptera litura [6]) [%] | growth inhibition (GI) (Spodoptera litura [7]) [%] | EC50 (Alternaria porri) [µg/mL] | Activity (Spodoptera litura [8]) [%] | EC50 (Fusarium oxysporum) [µg/mL] | EC50 (Macrophomina phaseolina) [µg/mL] | mortality (Spodoptera litura [9]) [%] |
| --- | --- | --- | --- | --- | --- | --- | --- | --- | --- | --- | --- | --- | --- |
| CC1(C)CC(=S)C2=C(C1)Oc1ccc3ccccc3c1C2c1ccccc1 (stereo unspecified) | 5 | 0 | 20 | 5 | 525 (≈ 1420 µM) | 15 | 20 | 75 | 336 (≈ 906 µM) | 35 | 326 (≈ 879 µM) | 570 (≈ 1540 µM) | 50 |
| CC1(C)C(C=C(Cl)Cl)C1C(=O)OC(C#N)c1cccc(Oc2ccccc2)c1 (stereo not drawn) [ALPHA-CYPERMETHRIN] |  |  | 100 |  |  |  |  |  |  |  |  |  |  |
| S=C1CCCC2=C1C(c1ccccc1Br)c1c(ccc3ccccc13)O2 (stereo unspecified) | 1 | 20 | 50 | -2 | 225 (≈ 535 µM) | 5 | 90 | 25 | 136 (≈ 322 µM) | 75 | 148 (≈ 352 µM) | 286 (≈ 678 µM) | 0 |
| CC1(C)CC(=S)C2=C(C1)Oc1ccc3ccccc3c1C2c1ccc(Cl)cc1 (stereo unspecified) | 35 | 10 | 30 | 18 | 280 (≈ 692 µM) | 20 | 40 | 70 | 311 (≈ 767 µM) | 30 | 245 (≈ 606 µM) | 334 (≈ 825 µM) | 40 |
| S=C1CCCC2=C1C(c1ccccc1)c1c(ccc3ccccc13)O2 (stereo unspecified) | 47 | 0 | 10 | 22 | 500 (≈ 1460 µM) | 10 | 30 | 50 | 210 (≈ 613 µM) | 50 | 287 (≈ 839 µM) | 438 (≈ 1280 µM) | 40 |
| CC1(C)CC(=S)C2=C(C1)Oc1ccc3ccccc3c1C2c1cccs1 (stereo unspecified) | 4 | 0 | 0 | -8 | 457 (≈ 1210 µM) | 20 | 10 | 35 | 456 (≈ 1210 µM) | 65 | 375 (≈ 997 µM) | 590 (≈ 1570 µM) | 15 |
| COc1cc(C2C3=C(CC(C)(C)CC3=S)Oc3ccc4ccccc4c32)ccc1O (stereo unspecified) | -6 | 0 | 0 | 12 | 670 (≈ 1610 µM) | 20 | 10 | 30 | 433 (≈ 1040 µM) | 70 | 438 (≈ 1050 µM) | 567 (≈ 1360 µM) | 10 |
| S=C1CCCC2=C1C(c1cccc(Cl)c1)c1c(ccc3ccccc13)O2 (stereo unspecified) | 6 | 20 | 30 | 2 | 426 (≈ 1130 µM) | 10 | 60 | 60 | 268 (≈ 712 µM) | 40 | 320 (≈ 850 µM) | 380 (≈ 1010 µM) | 30 |
| CC1(C)CC(=S)C2=C(C1)Oc1ccc3ccccc3c1C2c1ccc2ccccc2c1 (stereo unspecified) | 1 | 20 | 0 | 3 | 199 (≈ 473 µM) | 10 | 80 | 30 | 165 (≈ 393 µM) | 70 | 189 (≈ 448 µM) | 244 (≈ 580 µM) | 0 |
| COc1ccccc1C1C2=C(CC(C)(C)CC2=S)Oc2ccc3ccccc3c21 (stereo unspecified) | 24 | 20 | 15 | 6 | 324 (≈ 810 µM) | 10 | 30 | 60 | 418 (≈ 1040 µM) | 40 | 336 (≈ 838 µM) | 484 (≈ 1210 µM) | 30 |
| CCCCC(O)(Cn1cncn1)c1ccc(Cl)cc1Cl (stereo unspecified) [HEXACONAZOLE] |  |  |  |  | 13 (≈ 41.2 µM) |  |  |  | 25.5 (≈ 81.3 µM) |  | 20.6 (≈ 65.4 µM) | 334 (≈ 1060 µM) |  |
| COc1ccc(C2C3=C(CC(C)(C)CC3=S)Oc3ccc4ccccc4c32)cc1 (stereo unspecified) | 5 | 10 | 0 | -4 | 365 (≈ 912 µM) | 20 | 10 | 40 | 406 (≈ 1010 µM) | 60 | 279 (≈ 697 µM) | 478 (≈ 1190 µM) | 10 |
| CC1(C)CC(=S)C2=C(C1)Oc1ccc3ccccc3c1C2c1ccc(F)cc1 (stereo unspecified) | -3 |  | 10 | 0 | 358 (≈ 922 µM) | 0 | 40 | 50 | 199 (≈ 511 µM) | 50 | 260 (≈ 670 µM) | 345 (≈ 888 µM) | 0 |
| O=[N+]([O-])c1ccc(C2C3=C(CCCC3=S)Oc3ccc4ccccc4c32)cc1 (stereo unspecified) | 1 | 10 | 0 | -1 | 670 (≈ 1730 µM) |  | 70 | 80 | 212 (≈ 547 µM) | 20 | 358 (≈ 923 µM) | 555 (≈ 1430 µM) | 50 |
| CC1(C)CC(=S)C2=C(C1)Oc1ccc3ccccc3c1C2c1cccc(Br)c1 (stereo unspecified) | 15 | 50 | 30 | 6 | 478 (≈ 1060 µM) |  | 10 | 100 | 321 (≈ 714 µM) | 0 | 310 (≈ 689 µM) | 475 (≈ 1060 µM) | 50 |
